# Bioassay records as filed in PubChem BioAssay.
# SIAE inh – human SIAE inhibition, primary screen | Q9HAT2 | SIAE FP-Rh probe binding, fluorescence polarization | inhibition, % at 9.66 µM | actives 0.69% (n = 370,000) | AID 1053197;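 active = inhibition above a cutoff: mean of compounds within the control limits plus 3 SD of those, cut at about 17% in these data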;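 note: 0% = plate median of compound wells and 100% = probe without SIAE protein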
# Target sequence (Q9HAT2 whole entry, looked up): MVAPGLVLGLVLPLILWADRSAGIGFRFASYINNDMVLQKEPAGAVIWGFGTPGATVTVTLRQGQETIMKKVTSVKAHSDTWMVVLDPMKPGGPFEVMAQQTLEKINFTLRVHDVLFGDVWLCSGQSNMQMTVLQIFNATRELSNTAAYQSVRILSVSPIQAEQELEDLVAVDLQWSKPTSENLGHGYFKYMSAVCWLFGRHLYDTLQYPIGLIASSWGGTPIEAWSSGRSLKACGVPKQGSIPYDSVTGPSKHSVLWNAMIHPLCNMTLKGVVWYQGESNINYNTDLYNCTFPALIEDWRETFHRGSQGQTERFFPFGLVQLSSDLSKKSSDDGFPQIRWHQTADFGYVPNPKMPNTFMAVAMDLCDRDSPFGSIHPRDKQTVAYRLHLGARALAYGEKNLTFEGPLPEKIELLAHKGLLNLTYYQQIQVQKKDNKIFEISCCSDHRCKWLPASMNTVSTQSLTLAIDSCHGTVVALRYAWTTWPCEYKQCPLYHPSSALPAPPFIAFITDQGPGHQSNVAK
# TCR-CD3 inh – inhibitors of human TCR-CD3 interaction. TAMRA-labeled TCR probe fluorescence, biochemical. inhibition, % at 9.4 µM. actives 0.37% (n = 360,000); in the data active = inhibition above about 19%;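 note: recombinant mutant TCR 2C K166C tagged with TAMRA read by polarization; 0% = receptor in buffer alone and 100% = receptor with positive control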
# ABHD4 inh – ABHD4 (mouse) inhibition, primary FP screen | inhibition, % at 8.92 µM | AID 720543 | purified mABHD4, FP-Rh probe fluorescence polarization | Q8VD66 | actives 0.54% (n = 370,000);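 active = inhibition exceeding the mean over every tested compound plus 3 SD, cut at about 30% in these data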;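 note: 0% = plate median of compound wells and 100% = S159A mutant with DMSO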
#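 Assay system: mABHD4 protein; medium: HEPES pH 7.0, NaCl, Pluronic buffer; dosing: 8.92 µM, single dose; schedule: 45 min + 60 min at 25 °C; signal: FP readout, ex 525 nm / em 598 nm; read-out: normalized percent inhibition of probe labeling; repeats: single replicate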
# PRMT1 FP inh – inhibitors of human PRMT1 | Q99873 | recombinant PRMT1, activity-based probe fluorescence polarization | inhibition, % at 2.79 µM | actives 1.3% (n = 370,000) | AID 652257;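 active = inhibition above about 21% made by adding two undisclosed values, limit read from the data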
# HTRA1 inhibitor – blocks human HTRA1 serine peptidase | actives 0.5% (n = 340,000) | AID 504803 | inhibition, % at 5.96 µM | Q92743 | recombinant HTRA1, FP-rhodamine activity-based probe, fluorescence polarization; in the data active = inhibition above about 36%;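 note: 0% = enzyme with DMSO and 100% = wells lacking enzyme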
# SIAE inh conf – confirmation of human SIAE inhibitors; shares compounds with SIAE inh; inhibition, % at 9.66 µM; actives 13% (n = 2,300); AID 1117263; SIAE FP-Rh activity-based probe, fluorescence polarization;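 active = mean inhibition of the replicates above the hit cutoff set in the primary screen, cut at about 17% in these data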;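 note: 0% = SIAE with DMSO and probe and 100% = probe without SIAE; inhibitors lower polarization as more probe stays unbound to SIAE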
# * hit, by the source's call; . = no result shown. Most compounds without a hit are left out; they make up all but 2.5% or so of the library.
SMILES,SIAE inh,TCR-CD3 inh,ABHD4 inh,PRMT1 FP inh,HTRA1 inhibitor,SIAE inh conf
Fc1cc(F)c2nc(Nc3nc4cc5c(cc4s3)OCO5)sc2c1,25*,7,2,0,2,85*
CCCCNC(=O)CSc1nc2ccsc2c(=O)n1CCCC(=O)NCCc1ccc(S(N)(=O)=O)cc1,-6,6,3,-5,0,.
Cc1ccc(CNC(=O)C(Cc2ccccc2)NS(=O)(=O)c2cccs2)cc1 (stereo unspecified),-4,-1,-3,-2,-18,.
CNc1ccc(OC)cc1-n1cnc(-c2ccc([N+](=O)[O-])cc2)c1,20*,2,2,1,-2,8
CCc1cccc2c(N=O)c(O)[nH]c12,21*,2,-2,1,13,15
CCN(c1cccc(C)c1)S(=O)(=O)c1c(C)[nH]c(C)c1C(=O)N1CCCCC1,6,4,1,5,3,.
O=[N+]([O-])c1cccc(/C=N/n2cnnc2)c1O,2,0,2,-1,0,.
CC(NC(=O)CN1C(=O)NC2(CCCC2)C1=O)c1ccc(Cl)cc1Cl (stereo unspecified),-1,-3,2,0,4,.
Cc1ccc(CNC(=O)[C@@H](Cc2ccccc2)NC(=O)[C@H]2O[C@@H](n3ccc(N)nc3=O)[C@H](O)[C@@H]2O)o1,18*,-2,-1,0,.,14
COC1=C(Br)C(=O)c2ncccc2C1=O,22*,3,11,2,18,-1
CCCCNC(=O)CCC(=O)Nc1ccc2nc(N3CCOCC3)cc(C)c2c1,24*,-3,-1,-1,-5,-1
Cc1ccc(Cn2nnc3c2-c2ccccc2S(=O)(=O)N(C(C)(C)C)C3)cc1,7,.,1,-1,.,.
CN(CCn1ccnc1)C(=O)CC1C(=O)NCCN1Cc1ccccc1C(F)(F)F (stereo unspecified),24*,5,-1,-1,-2,-1
COc1ccc(C(CCN2CCOCC2)c2c(O)cc(OC)cc2OC)cc1 (stereo unspecified),-4,-3,3,5,-1,.
COc1ccccc1CNC(=O)C1CCCN(S(C)(=O)=O)C1 (stereo unspecified),23*,5,4,0,-3,-1
O=C(Nc1ccc(Br)cc1Br)Nc1cccc2[nH]c([C@@H]3O[C@H](CO)[C@@H](O)[C@H](O)[C@H]3O)nc12,19*,9,1,2,.,2
O=S(=O)(c1ccc(N2CCCCCC2)nc1)N1CCCC1,20*,-2,1,-1,5,-1
O=C(NC1CCCCN(Cc2cccc(C(F)(F)F)c2)C1=O)c1ccc(Cl)cc1 (stereo unspecified),4,.,-9,-2,.,.
COc1cc(CO)ccc1OCc1nnnn1-c1ccc(C)cc1,9,1,0,2,1,.
CCc1ccccc1N=C1S/C(=C/c2ccccc2OCC(=O)N2CCOCC2)C(=O)N1C,-1,-7,-10,1,-35,.
O=C(NCC(c1ccco1)N1CCCC1)c1cccc(S(=O)(=O)N2CCc3ccccc32)c1 (stereo unspecified),0,-2,-9,2,-3,.
Cc1ccn2c(NC3CCCC3)c(-c3ccncc3)nc2c1,18*,2,-4,-3,3,-1
O=C(NNc1ccccc1[N+](=O)[O-])Nc1ccc(Cl)c(Cl)c1,-18,-3,-21,6,-23,.
COc1ccc(Cl)cc1/C=C1/C(=O)ON=C1C,7,-8,-4,-1,3,.
COC(=O)c1cn(-c2ccc(F)cc2)c(=O)c2ccccc12,18*,0,3,-2,-2,6
COCCCN1C(=O)C(CC(=O)NCc2cccs2)CC(C(=O)N2CCCCCC2)=C1C (stereo unspecified),-1,0,5,-3,.,.
O=C(Nc1ccc2c(c1)OCO2)c1ccc(N2CCCC2)c([N+](=O)[O-])c1,22*,2,7,1,5,3
COc1ccccc1NC(=O)NNC(=O)c1ccc(-c2ccccc2)cc1,0,-1,-12,-1,-17,.
CC1(C(=O)NS(=O)(=O)c2cccc(F)c2)CCN1C(=O)CCC1CCCC1 (stereo unspecified),-2,1,3,-2,.,.
